Results pooled from the literature.
Each line is one published result; the experiments were not run side by side.
Target: Tyrosine-protein kinase Yes (YES1, Homo sapiens, UniProt P07947)

For `CCC(=N\O)/C(C)=C/c1ccc(F)cc1`, the remaining binding was 87% (cell-free assay, competition with immobilised ligand; 1 µM).
The remaining binding of `FC(F)(F)Oc1cccc(-c2cnc3ccc(-c4ccncc4)nn23)c1` is reported as 81% (binding, competition with immobilised ligand; 5 µM).
`Cc1cnc(Nc2ccc(C(=O)N3CCC(N4CCCC4)CC3)cc2)nc1-c1cc2ccccc2s1` has a remaining binding of 43% (binding, competition with immobilised ligand; 1 µM).
`COc1ccc2cc(OCC3(C(=O)O)CN(C(=O)c4ccc(F)cc4)C3)ccc2c1` has a remaining binding of 100% (cell-free assay, competition with immobilised ligand; 1 µM).
For `CN1CCN(c2ccc(Nc3nccc(-c4cccc([N+](=O)[O-])c4)n3)cc2C(F)(F)F)CC1`, the remaining binding was 32% (binding; 10 µM).
For `N[C@H]1CCN(c2nccc(-c3cnn4ncccc34)n2)C1`, the remaining binding was 91% (binding; 1 µM).
For `O=C(c1ccc(Nc2nccc(-c3cc4ccccc4s3)n2)cc1)N1CCC(N2CCCC2)CC1`, the remaining binding was 93% (binding, competition with immobilised ligand; 1 µM).
The remaining binding of `CN(C)c1nccc(-c2cnc3ncccn23)n1` is reported as 88% (binding; 1 µM).
`O=C(N[C@H]1CCCCC/C=C\C2C[C@@]2(C(=O)O)NC(=O)[C@@H]2C[C@@H](Oc3ccncc3)CN2C1=O)OC1CCCC1` (stereo partly shown) has a remaining binding of 100% (binding, competition with immobilised ligand; 1 µM).
The remaining binding of `CC1CCCN1c1nccc(-c2cnn3ncccc23)n1` (stereo not shown) is reported as 89% (binding; 1 µM).
The remaining binding of `CC(=O)N1CCC(c2ccc(C(=O)NC(=N)N)cc2C(F)(F)F)CC1` is reported as 98% (cell-free assay, competition with immobilised ligand; 1 µM).
`C[C@@H]1CCN(c2nccc(-c3cnn4ncccc34)n2)C1` has a remaining binding of 100% (binding; 1 µM).
`Cc1c(C(=O)O)cc(-c2ccc(C3CCNCC3)cc2)c2ccc(-c3ccc(C(F)(F)F)cc3)cc12` has a remaining binding of 100% (cell-free assay, competition with immobilised ligand; 1 µM).
The remaining binding of `Cc1ccc(-n2nc(C(C)(C)C)cc2NC(=O)Nc2ccc(-n3c(N)c(C(N)=O)c4nc5ccccc5nc43)cc2)cc1` is reported as 9.6% (cell-free assay, competition with immobilised ligand; 1 µM).
`Cc1cnn2ncc(-c3ccnc(N(C)C)n3)c2c1` gave a remaining binding of 100% (binding; 1 µM).
The remaining binding of `C[C@@H](c1ccc(-n2cnc3c(N)ncnc32)cc1)N1CCc2nn(C)c(Cc3ccccc3)c2C1=O` is reported as 74% (binding, competition with immobilised ligand; 0.1 µM).
The remaining binding of `C[C@H](NC(=O)c1cnc2n1[C@](C)(Cc1ccc(C#N)cc1)C(=O)N2c1cc(Cl)c(F)c(Cl)c1)C(=O)NC1(c2ccccn2)CC1` is reported as 100% (cell-free assay, competition with immobilised ligand; 1 µM).
With `COc1ncc2cc3ccccc3nc2c1C#N` the remaining binding was 100% (cell-free assay, competition with immobilised ligand; 5 µM).
With `O=C(Nc1c[nH]nc1C(=O)NC1CCNCC1)c1cc(F)cc(F)c1` the remaining binding was 100% (binding, competition with immobilised ligand; 1 µM).
`O=C(NCCCN1CCOCC1)c1ccc(Nc2ncc(Cl)c(-c3ccc(Cl)s3)n2)cc1` gave a remaining binding of 76% (binding, competition with immobilised ligand; 1 µM).
The remaining binding of `CSc1cccnc1N1CCN(Cc2nc3ccccc3[nH]2)CC1` is reported as 100% (cell-free assay, competition with immobilised ligand; 1 µM).
`c1cncc(-c2cccc(Nc3nccc(NC4CCCCC4)n3)c2)c1` has a remaining binding of 28% (binding, competition with immobilised ligand; 10 µM).
With `Cc1nc(C2CCN(C(=O)c3ccc(OC(F)(F)F)cc3N)CC2)c2ncc(N3CCN(C)CC3)cc2n1` the remaining binding was 100% (cell-free assay, competition with immobilised ligand; 1 µM).
The remaining binding of `c1cnn2ncc(-c3ccnc(N4CCC45COC5)n3)c2c1` is reported as 72% (binding; 1 µM).
The remaining binding of `COc1cnc(Nc2cccc(S(N)(=O)=O)c2)nc1N1CCN(c2ccccc2)C(=O)C1` is reported as 100% (binding, competition with immobilised ligand; 1 µM).
